This note sets out measurements from ChEMBL document CHEMBL2385063, “Identification of 2-(2-(1-naphthoyl)-8-fluoro-3,4-dihydro-1H-pyrido[4,3-b]indol-5(2H)-yl)acetic acid (setipiprant/ACT-129968), a potent, selective, and orally bioavailable chemoattractant receptor-homologous molecule expressed on Th2 cells (CRTH2) antagonist” (J Med Chem, 2013).

Active and inactive are the calls of the source. No cut-off for these calls is given here.

Data set [1] addresses T1, Prostaglandin E2 receptor EP4 subtype (Homo sapiens, UniProt P35408). Nature of the data set: Inhibition of beta-arrestin binding to recombinant human prostanoid EP4 receptor expressed in HEK293 cell membranes by beta-lactamase complementation assay.
A short description of data set [2]: Protein binding in plasma (unknown origin). Type of data set: ADME, cell-free. The settings on record: read-out: PPB.
The target in data set [3] is T2, Prostaglandin D2 receptor 2 (Mus musculus) (UniProt Q9Z2J6).
T2 sequence (whole entry): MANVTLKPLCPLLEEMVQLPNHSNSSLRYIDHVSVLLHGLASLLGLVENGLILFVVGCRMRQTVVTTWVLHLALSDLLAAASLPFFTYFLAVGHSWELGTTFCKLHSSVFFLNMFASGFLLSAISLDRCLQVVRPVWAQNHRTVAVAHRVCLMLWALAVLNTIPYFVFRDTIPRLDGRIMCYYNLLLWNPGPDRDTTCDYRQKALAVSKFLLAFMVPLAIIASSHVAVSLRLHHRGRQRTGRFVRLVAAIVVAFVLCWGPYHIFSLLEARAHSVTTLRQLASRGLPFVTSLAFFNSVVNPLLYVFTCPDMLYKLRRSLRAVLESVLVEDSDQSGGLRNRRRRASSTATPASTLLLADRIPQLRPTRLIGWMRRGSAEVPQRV
Nature of the data set: Antagonist activity at mouse CRTH2 receptor assessed as inhibition of calcium flux by cell-based FLIPR assay. Type of data set: functional.

For data set [4], the target named is T1, Prostaglandin E2 receptor EP4 subtype. Nature of the data set: Displacement of [3H]PGE2 from recombinant human prostanoid EP4 receptor expressed in HEK293 cell membranes after 90 mins by scintillation counting analysis.
Data set [5] concerns the target T3, Prostaglandin D2 receptor 2 (Homo sapiens, UniProt Q9Y5Y4).
T3 sequence (Q9Y5Y4 whole entry): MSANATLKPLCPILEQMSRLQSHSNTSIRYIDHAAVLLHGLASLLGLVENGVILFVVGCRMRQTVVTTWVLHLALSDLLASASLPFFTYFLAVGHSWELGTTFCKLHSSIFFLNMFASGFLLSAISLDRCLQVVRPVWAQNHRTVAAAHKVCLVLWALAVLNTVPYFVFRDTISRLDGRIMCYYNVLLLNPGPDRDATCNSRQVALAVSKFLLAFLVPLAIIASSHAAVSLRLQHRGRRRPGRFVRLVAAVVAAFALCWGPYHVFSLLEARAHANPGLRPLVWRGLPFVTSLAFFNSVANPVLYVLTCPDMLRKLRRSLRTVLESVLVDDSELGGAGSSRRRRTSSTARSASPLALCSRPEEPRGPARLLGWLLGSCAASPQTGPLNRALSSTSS
Put plainly: Displacement of [3H]PGD2 from recombinant human CRTH2 receptor expressed in HEK293 cell membranes after 90 mins by scintillation counting analysis in presence of human serum albumin. Summed up:
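Same hCRTH2 HEK293 membrane [3H]PGD2 (2.5 nM) displacement, 90 min at room temperature, with 0.5% human serum albumin added to the assay buffer; scintillation counting.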

Data set [6] addresses T4, G-protein coupled receptor (Canis lupus familiaris) (UniProt Q2A652).
T4 sequence (whole entry): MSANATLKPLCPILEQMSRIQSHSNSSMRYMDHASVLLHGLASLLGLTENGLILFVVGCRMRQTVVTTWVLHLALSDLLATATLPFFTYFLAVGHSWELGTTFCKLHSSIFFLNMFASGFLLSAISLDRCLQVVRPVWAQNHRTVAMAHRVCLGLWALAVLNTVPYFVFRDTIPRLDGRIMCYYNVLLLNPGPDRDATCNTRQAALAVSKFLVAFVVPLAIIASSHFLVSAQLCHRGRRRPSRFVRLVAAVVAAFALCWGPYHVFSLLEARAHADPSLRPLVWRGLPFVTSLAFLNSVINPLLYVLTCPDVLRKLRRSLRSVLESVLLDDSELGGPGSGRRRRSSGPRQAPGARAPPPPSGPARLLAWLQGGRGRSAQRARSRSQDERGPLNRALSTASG
Put plainly: Antagonist activity at dog CRTH2 receptor assessed as inhibition of calcium flux by cell-based FLIPR assay. The format is functional.

Data set [7] has as its target T5, Prostaglandin D2 receptor (Homo sapiens, UniProt Q13258).
T5 sequence (Q13258 whole entry): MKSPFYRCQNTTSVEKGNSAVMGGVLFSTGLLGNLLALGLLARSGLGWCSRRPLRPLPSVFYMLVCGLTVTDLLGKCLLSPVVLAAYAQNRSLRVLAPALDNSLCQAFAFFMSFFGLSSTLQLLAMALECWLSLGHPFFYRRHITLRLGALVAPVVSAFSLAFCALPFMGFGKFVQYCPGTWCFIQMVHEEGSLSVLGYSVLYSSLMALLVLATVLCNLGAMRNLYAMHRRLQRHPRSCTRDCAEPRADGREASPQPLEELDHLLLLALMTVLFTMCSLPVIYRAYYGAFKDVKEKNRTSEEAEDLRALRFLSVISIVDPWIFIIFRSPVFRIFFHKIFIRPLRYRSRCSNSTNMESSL
Nature of the data set: Displacement of [3H]PGD2 from recombinant human prostanoid DP1 receptor expressed in CHO cells after 90 mins by scintillation counting analysis. The format is cell-based. Summed up:
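Competitive binding with CHO cells stably expressing high levels of recombinant hDP1, using [3H]PGD2 as ligand; IC50 reported.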

For data set [8], the target named is T6, Prostaglandin E2 receptor EP1 subtype (Homo sapiens, UniProt P34995).
T6 sequence (P34995 whole entry): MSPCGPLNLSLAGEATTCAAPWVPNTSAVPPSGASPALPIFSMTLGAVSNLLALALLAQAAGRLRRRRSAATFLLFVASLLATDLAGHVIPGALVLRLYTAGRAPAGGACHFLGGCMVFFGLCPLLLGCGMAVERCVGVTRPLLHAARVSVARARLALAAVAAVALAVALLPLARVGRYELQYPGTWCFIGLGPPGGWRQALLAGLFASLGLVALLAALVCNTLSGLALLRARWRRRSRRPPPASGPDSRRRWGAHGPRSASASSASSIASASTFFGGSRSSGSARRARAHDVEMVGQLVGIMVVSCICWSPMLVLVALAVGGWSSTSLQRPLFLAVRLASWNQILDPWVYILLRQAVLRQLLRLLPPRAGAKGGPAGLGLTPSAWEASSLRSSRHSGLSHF
Nature of the data set: Antagonist activity at human prostanoid EP1 receptor expressed in CHOK1 cells assessed as inhibition of PGE2-induced calcium flux after 60 mins by FLIPR assay. The format is functional, cell-based, CHO-K1.

For data set [9], the target named is T7, Chemoattractant receptor-homologous molecule expressed on Th2 cells (Cavia porcellus) (UniProt Q56D28).
T7 sequence (whole entry): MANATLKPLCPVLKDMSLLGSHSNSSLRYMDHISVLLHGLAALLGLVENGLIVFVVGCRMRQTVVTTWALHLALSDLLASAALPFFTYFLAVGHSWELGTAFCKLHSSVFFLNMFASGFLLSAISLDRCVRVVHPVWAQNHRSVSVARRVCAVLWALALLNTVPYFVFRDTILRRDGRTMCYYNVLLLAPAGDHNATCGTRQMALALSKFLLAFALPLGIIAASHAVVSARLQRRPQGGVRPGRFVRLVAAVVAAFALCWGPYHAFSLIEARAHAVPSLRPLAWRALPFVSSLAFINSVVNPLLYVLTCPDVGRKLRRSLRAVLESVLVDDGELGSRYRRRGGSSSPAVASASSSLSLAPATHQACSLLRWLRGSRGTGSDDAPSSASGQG
Nature of the data set: Antagonist activity at guinea pig CRTH2 receptor assessed as inhibition of calcium flux by cell-based FLIPR assay. Type of data set: functional.

T1 sequence (P35408 whole entry): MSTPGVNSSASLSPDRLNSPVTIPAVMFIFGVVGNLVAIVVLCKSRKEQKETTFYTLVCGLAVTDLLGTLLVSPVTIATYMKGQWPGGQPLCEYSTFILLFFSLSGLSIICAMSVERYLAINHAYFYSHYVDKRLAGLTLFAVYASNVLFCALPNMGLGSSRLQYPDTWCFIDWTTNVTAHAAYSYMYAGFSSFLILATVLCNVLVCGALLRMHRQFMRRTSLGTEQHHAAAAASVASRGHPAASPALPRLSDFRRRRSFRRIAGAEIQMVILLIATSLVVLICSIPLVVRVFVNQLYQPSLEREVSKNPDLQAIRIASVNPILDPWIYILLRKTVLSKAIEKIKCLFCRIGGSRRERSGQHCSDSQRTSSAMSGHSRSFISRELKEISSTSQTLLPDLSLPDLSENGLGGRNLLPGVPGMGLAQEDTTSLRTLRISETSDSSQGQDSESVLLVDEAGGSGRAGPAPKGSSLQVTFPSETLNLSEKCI

As for `O=C(O)Cn1c2c(c3cc(C(F)(F)F)ccc31)CN(C(=O)c1ccccc1)CC2`, the concentration for half-maximal inhibition (IC50) is more than 10 µM in data set [1]; more than 10 µM in data set [4]; 0.06 µM in data set [5]; more than 10 µM in data set [7]; more than 25 µM in data set [8]. Moreover, the fraction unbound in [2] was less than 0.03. In addition, the inhibition result in data set [3], in data set [6] and in data set [9] was “Active” throughout.

Turning to `O=C(O)Cn1c2c(c3ccccc31)CN(C(=O)c1cccc(Cl)c1)CC2`, the half-inhibitory concentration (IC50) is more than 10 µM in data set [1]; more than 10 µM in data set [4]; 0.03 µM in [5]; more than 10 µM in data set [7]; more than 25 µM in data set [8]. In addition, in data set [2], the fraction unbound is less than 0.03. Further, the inhibition entry in data set [3], in data set [6] and in [9] was “Active” in each case.

For `O=C(O)Cn1c2c(c3cc(F)cc(Cl)c31)CN(C(=O)c1cccc3ccccc13)CC2`, the half-inhibitory concentration (IC50) is more than 10 µM in data set [1]; more than 10 µM in [4]; 0.53 µM in data set [5]; 0.31 µM in [7]; more than 25 µM in [8]. Moreover, the fraction unbound in [2] was less than 0.03. For the same compound, the inhibition result in [3], in [6] and in data set [9] was “Active” throughout.

Take `O=C(O)Cn1c2c(c3cc(F)ccc31)CN(C(=O)Cc1c[nH]c3ccccc13)CC2`: the IC50 in data set [1] was more than 10 µM; in [4], more than 10 µM; in data set [5], 0.035 µM; in data set [7], more than 10 µM; in [8] it was more than 25 µM. For the same compound, in [2], the fraction unbound was less than 0.03. In addition, the inhibition entry in data set [3], in [6] and in data set [9] was “Active” in each case.

For the compound `O=C(O)Cn1c2c(c3cc(F)cc(Cl)c31)CN(C(=O)c1cccc(Cl)c1)CC2`, the IC50 was more than 10 µM in data set [1]; more than 10 µM in data set [4]; 0.18 µM in data set [5]; 4.1 µM in data set [7]; more than 25 µM in data set [8]. Besides, the fraction unbound in data set [2] is less than 0.03. Besides, the inhibition result in data set [3], in data set [6] and in [9] was “Active” throughout.

Take `O=C(O)Cn1c2c(c3cc(C(F)(F)F)ccc31)CN(C(=O)c1cccc3ccccc13)CC2`: the half-inhibitory concentration (IC50) is more than 10 µM in [1]; more than 10 µM in [4]; 0.07 µM in [5]; 2.2 µM in data set [7]; more than 25 µM in data set [8]. Further, in data set [2], the fraction unbound is less than 0.03. Further, the inhibition entry in data set [3], in data set [6] and in data set [9] was “Active” each time.
